Paper PMC9929485 (International Journal for Parasitology: Drugs and Drug …, 2023)

Columns and labels:
Cytotoxicity assay = assay type: cell-based; conditions: African green monkey, Vero cells
Procedure, shortened: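 Vero cells were seeded at 1 × 10^4 per well, grown to monolayer, then exposed for 24 h to 0.78125–100 μM test compound in DMEM with 1% FBS (DMSO <1% v/v), with an untreated control. Viability was read by CCK-8 (1 h, absorbance 450 nm). Survival % = (treated − blank)/(control − blank) × 100. Triplicate independent experiments.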

[1] = tested on: T. gondii tachyzoites in Vero cells; experiment: Plaque assay; assay type: cell-based, Toxoplasma gondii RH strain
Procedure, shortened: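 Proliferation arm: Vero monolayers were infected with 2 × 10^4 tachyzoites per well for 8 h, then given 0.625–10.0 μM test compound in DMEM with 1% FBS for 24 h. Invasion arm: tachyzoites were pre-exposed to compound, then allowed to infect Vero cells for 2 h. Drug-free controls were included. After 48, 72 or 96 h, cells were PBS-washed, fixed in 4% paraformaldehyde and stained with crystal violet for 10 min. PVs per field and parasites per PV were counted in ≥20 random fields per well (40× objective).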

T. gondii tachyzoites [2] = experiment: Anti-invasion assessment by qPCR; assay type: cell-based, Toxoplasma gondii RH strain
Procedure, shortened: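 Vero monolayers were preincubated with 0.625–10.0 μM test compound in DMEM with 1% FBS. Controls were 11.5 μM azithromycin (positive) and no drug (negative). Then 2 × 10^6 fresh tachyzoites were added per well for 2 h. Cells were washed twice with DPBS and kept in DMEM for 24 h. DNA was extracted and the T. gondii 529 bp repeat quantified by qPCR. Inhibition rate is relative to untreated control, from triplicate independent experiments.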

T. gondii tachyzoites [3] = experiment: Anti-proliferation activity by qPCR; assay type: cell-based, Toxoplasma gondii RH strain
Procedure, shortened: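 Vero monolayers in 6-well plates were infected with 2 × 10^5 tachyzoites per well. After 8 h, test compound (0.625–10.0 μM) or azithromycin was added in DMEM with 1% FBS for 24 h, with a drug-free negative control. Total DNA was extracted and the 529 bp repeat quantified by qPCR. EC50 and therapeutic index were calculated. Values are mean ± SD of at least three independent experiments.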

Safety assay in mice = assay type: in vivo, mouse; conditions: 5, 10 or 20 mg/kg intraperitoneal, over 7 days
Procedure, shortened: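 BALB/c mice received test compound ip once daily for 7 days at 5, 10 or 20 mg/kg. It was formulated at 2 mg/mL in saline with 10% ethanol and 10% Cremophor EL. Controls received solvent alone or PBS. Clinical toxicity was monitored during dosing and for a further 23 days.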

[4] = Pharmacokinetics in mouse plasma; assay type: in vivo; conditions: female, BALB/c, ip, 20 mg/kg
Procedure, shortened: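 Test compound was formulated at 2 mg/mL in saline with 10% ethanol and 10% Cremophor EL. It was given ip at 20 mg/kg to 9 female BALB/c mice. Blood was sampled at 0, 0.083, 0.25, 0.5, 1, 2, 4, 8, 12 and 24 h and centrifuged at 3000 rpm for 10 min; plasma was stored at −20 °C. The PK model was selected by minimum AIC. Parameters are mean ± SD (n = 3).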

T. gondii tachyzoites [5] = experiment: In vivo activity against T. gondii in infected mice; parameters: species or system Toxoplasma gondii RH strain in BALB/c mouse; conditions: 20 mg/kg intraperitoneal once a day for 7 days, P ≤ 0.05
Procedure, shortened: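 BALB/c mice were infected ip with 1 × 10^3 RH tachyzoites. Treatment started 4 h later, ip once daily for 7 days: test compound 20 mg/kg·bw, azithromycin 50 mg/kg·bw (positive control) or PBS. One mL of ascites was aspirated, washed and centrifuged, and DNA extracted. Parasites were quantified by PCR against a standard curve of serially diluted RH tachyzoite DNA (3.00 × 10^6 to 3.00 × 10^3/mL).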

[6] = tested on: T. gondii tachyzoites in Vero cells; experiment: Transmission electron microscopy; assay type: cell-based, Toxoplasma gondii RH strain; conditions: 5 μM
Procedure, shortened: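 Vero cells in T25 flasks were infected with 2 × 10^6 tachyzoites for 8 h, then cultured with 5 μM test compound for 8 or 24 h. Cells were detached with TrypLE (2 min), PBS-washed and fixed in 2.5% glutaraldehyde (4 °C, 12 h). Post-fixation used 1% osmium in the dark for 1.5 h. Samples were dehydrated through alcohol and acetone and embedded in Epon. Ultrathin sections were stained with uranyl acetate/lead citrate and examined by TEM.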

T. gondii tachyzoites [7] = experiment: Mitochondrial membrane potential; assay type: cell-based, Toxoplasma gondii RH strain; conditions: 1 or 5 μM, 8 or 24 h, P ≤ 0.05
Procedure, shortened: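 Tachyzoites inside Vero monolayers were treated with 1 or 5 μM test compound in DMEM for 8 or 24 h. After a PBS wash, cultures were stained with 50 nM MitoTracker Red CMXRos for 20 min. Fluorescence was read on a microplate reader. Triplicate experiments.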

T. gondii tachyzoites [8] = experiment: ATP level in tachyzoites; assay type: cell-based, Toxoplasma gondii RH strain; conditions: 1 or 5 μM, 8 or 24 h, P ≤ 0.05
Procedure, shortened: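 Infected Vero cultures were exposed to 1 or 5 μM test compound in DMEM for 8 or 24 h. Tachyzoites were then isolated, purified and lysed, and ATP was measured and expressed as μmol/L. Three independent experiments were run.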

T. gondii tachyzoites [9] = experiment: ROS production assay; assay type: cell-based, Toxoplasma gondii RH strain; conditions: 1 or 5 μM, dose-dependent
Procedure, shortened: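 Infected Vero cultures were treated with 1 or 5 μM test compound or left untreated. Then 2 × 10^6 tachyzoites were isolated and PBS-washed. They were loaded with 7.5 μM CMH2DCFDA for 10 min, washed three times and resuspended in PBS. Fluorescence was read at excitation 488 nm and emission 525 nm. Triplicate experiments.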

For `CCCCCCCc1cc(O)c2ccccc2[n+]1[O-]` [HQNO, 2-Heptyl-4-hydroxyquinoline N-oxide], the IC50 at 24 h (Cytotoxicity assay) was 33.4 µM, the “tachyzoite growth (plaques formed)” value ([1]; 0.625–10 μM, after 6 days of incubation) was “dose-dependent inhibition” and the “average number of tachyzoites within the PVs” value ([1]; P ≤ 0.05) was “decreased”. The “invasion and proliferation ability of T. gondii (plaque)” value ([1]; after 48 h, 72 h, 96 h of incubation, P ≤ 0.05) was “significantly reduced”, the “PV number vs control” value ([1]; pre- and post-infection, P ≤ 0.05) was “decreased significantly” and the “T. gondii invasion vs control” value (T. gondii tachyzoites [2]; 0.625–10 μM, P ≤ 0.05) was “significantly inhibited”. For the same compound, the “T. gondii tachyzoite intracellular proliferation vs control” value (T. gondii tachyzoites [3]; 0.625–10 μM, concentration-dependent, P ≤ 0.05) was “significantly (P ≤ 0.05) inhibited”, the “clinical toxicity in mice” value (Safety assay in mice) was “no obvious clinical toxicity” and the AUC(0-inf) [4] was 3880 ± 308 ng·h/mL. The AUC(0-t) [4] was 3860 ± 301 ng·h/mL, the MRT inf [4] was 1.62 ± 0.464 h and the MRT last [4] was 1.56 ± 0.446 h. For the same compound, the Tmax [4] was 4.98 min, the half-life [4] was 1.43 ± 0.393 h and the k el [4] was 0.000135 s⁻¹. The “parasite burden in mouse peritoneum” value (T. gondii tachyzoites [5]) was “significantly decreased”, the “ultrastructure of T. gondii mitochondria (TEM)” value ([6]; 8 h) was “swollen” and the “ultrastructure of T. gondii (TEM)” value ([6]; 24 h) was “parasite death”. For the same compound, the “effect on mitochondria of host cells around PVs (TEM)” value ([6]; Vero host cells) was “does not affect”, the “ΔΨm in parasites vs control” value (T. gondii tachyzoites [7]) was “significant dose-dependent decreases” and the “ATP levels in parasites vs control” value (T. gondii tachyzoites [8]) was “significant dose-dependent decreases”. For the same compound, the “ROS levels in T. gondii vs control” value (T. gondii tachyzoites [9]) was “increase”.

With `CC[C@H]1OC(=O)[C@H](C)[C@@H](O[C@H]2C[C@@](C)(OC)[C@@H](O)[C@H](C)O2)[C@H](C)[C@@H](O[C@@H]2O[C@H](C)C[C@H](N(C)C)[C@H]2O)[C@](C)(O)C[C@@H](C)CN(C)[C@H](C)[C@@H](O)[C@]1(C)O` [azithromycin] the inhibition at 11.5 µM (T. gondii tachyzoites [2]; Toxoplasma gondii, read-out: anti-invasion inhibition rate) was 54% and the “inhibition rate on intracellular proliferation of T. gondii tachyzoites” value (T. gondii tachyzoites [3]; positive control drug, 24 h, qPCR) was 37.50%.
